Compound activity: PubChem, several laboratories
GRIN3A LBD mod: NR3A (human) ligand-binding domain modulation. NR3A LBD differential scanning fluorimetry, Tm shift; 0% = protein alone, 100% = glycine-bound protein. Tm shift relative to glycine control, % at 25 µM. actives 2.5% (n = 340,000);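 active = melting temperature shift of at least 10% of the positive control shift, at one fixed dose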
MPTP block: inhibitors of mitochondrial permeability transition pore. isolated mouse mitochondria, Ca2+ swelling absorbance, 30 min. inhibition, % at 10 µM. AID 602449. actives 1.4% (n = 360,000);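 active = inhibition of 50% or more, scaled per plate between neutral and stimulator controls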;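 note: 0% = DMSO wells given calcium and 100% = 1 mM EGTA wells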
ADAM17 inh: ADAM17 inhibition, QFRET primary screen. P78536. recombinant ADAM17, EDANS/DABCYL FRET peptide cleavage. inhibition, % at 6.95 µM. actives 0.83% (n = 370,000). AID 720648;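 active = inhibition above the mean of compounds lying between control limits plus 3 SD, set per campaign, cut at about 8.5% in these data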;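 note: 0% = DMSO-only wells as the low control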
SKN-1 block: C. elegans SKN-1 inhibition; C. elegans VP596 Pgst-4::GFP/RFP ratio, acrylamide-induced, 24 h; actives 0.49% (n = 360,000); AID 624304; inhibition, % at 21.8 µM;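 active = interference check ratio from 0.5 to 1.5 plus GFP to RFP signal ratio inhibition reaching or exceeding a fixed threshold, cut at about 30% in these data, passing the limit was not always enough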
ADAM10 inh: inhibitors of human ADAM10. O14672. recombinant ADAM10, EDANS/DABCYL FRET peptide cleavage, 3 h. inhibition, % at 7 µM. actives 0.62% (n = 370,000). AID 720582;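 active = inhibition above a per-campaign cutoff equal to the mean of compounds falling between control-based bounds plus 3 SD, cut at about 20% in these data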;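 note: 0% = DMSO wells while the 100% control is not disclosed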
Target sequence (O14672 214-748 limits assumed): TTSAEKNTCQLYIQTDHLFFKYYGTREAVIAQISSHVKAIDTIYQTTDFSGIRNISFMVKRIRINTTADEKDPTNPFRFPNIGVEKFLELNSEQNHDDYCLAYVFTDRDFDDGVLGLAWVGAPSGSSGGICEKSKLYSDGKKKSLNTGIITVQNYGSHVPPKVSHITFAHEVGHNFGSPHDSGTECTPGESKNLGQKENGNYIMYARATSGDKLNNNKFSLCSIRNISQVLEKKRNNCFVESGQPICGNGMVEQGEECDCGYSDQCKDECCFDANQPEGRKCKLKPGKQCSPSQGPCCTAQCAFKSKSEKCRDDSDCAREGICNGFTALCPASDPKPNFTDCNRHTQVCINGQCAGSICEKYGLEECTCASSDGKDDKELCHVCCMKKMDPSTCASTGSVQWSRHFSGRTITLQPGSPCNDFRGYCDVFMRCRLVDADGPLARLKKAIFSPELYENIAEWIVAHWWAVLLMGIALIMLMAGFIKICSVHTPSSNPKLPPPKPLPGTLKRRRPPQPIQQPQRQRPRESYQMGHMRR
MT1-MMP act inh: MT1-MMP (human) activation inhibition; P50281; actives 0.061% (n = 360,000); HT1080 RFP-PRO-GFP cells, GFP/RFP ratio fluorescence, overnight; percent of plate control window, DMSO zero; GFP/RFP ratio change, % at 20 µM;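 active = GFP/RFP ratio change of at least 30% with cell ATP level not reduced by more than half and red fluorescence within 50% of control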
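Material: RFP-PRO-GFP reporter HT1080 cells. Dosing: single-point 20 µM compound, 1% DMSO. Controls: DMSO and RFP-L50D-GFP cell wells. Timing: cells overnight before dosing, compound overnight, 37 °C, 5% CO2. Measure: GFP/RFP fluorescence ratio.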
MPTP counter: membrane potential counter-screen of mitochondrial pore inhibitors; isolated mitochondria, Rhodamine 123 fluorescence; inhibition, % at 10 µM; AID 624504; actives 78% (n = 5,000); shares compounds with MPTP block; in the data active = inhibition above about 22%;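 note: 0% = DMSO vehicle and 100% = positive control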
MPTP swell DR: dose response confirmation of mitochondrial permeability transition pore inhibitors. isolated mitochondria swelling, absorbance. AID 651561. IC50, µM. shares compounds with MPTP block. actives 58% (n = 780); in the data active = IC50 below about 20 µM
MPTP cs DR: MPTP inhibitor counter-screen activity, dose response | shares compounds with MPTP block | actives 49% (n = 780) | IC50, µM | AID 651564 | isolated mitochondria counterscreen, fluorescence read-out; in the data active = IC50 below about 80 µM
An asterisk follows results filed as active; i = inactive; . = no result shown. A selection: hits, their analogues and other compounds. The true share with any hit is near 4.7%.

SMILES	GRIN3A LBD mod	MPTP block	ADAM17 inh	SKN-1 block	ADAM10 inh	MT1-MMP act inh	MPTP counter	others
O=c1cc(-c2ccc([N+](=O)[O-])cc2)nc2cc(-c3ccc(F)cc3)[nH]n12	7	89*	-3	0	4	7	-10	MPTP swell DR=>100;MPTP cs DR=28*
CC(C(=O)Nc1cccc(Br)c1)c1ccc([N+](=O)[O-])cc1 (configuration not stated)	-11	58*	-2	-10	2	2	78*
CC1C(=O)N2CCCc3cc(S(=O)(=O)NCc4ccc(Cl)cc4)cc1c32 (configuration not stated)	3	2	-3	25	-7	2	.
COc1ccc(C2C3=C(CCCC3=O)N(CC(=O)O)C3=C2C(=O)CCC3)cc1Br	.	1	-496	0	i	-5	.
CC(=O)c1c(N)nc2n(c1=O)CCCCC2	-2	-2	-4	-2	-1	2	.
O=C(Nc1nnc(S(=O)(=O)N2CCCCCC2)s1)c1ccc(Br)cc1	-2	60*	0	6	-1	-2	29*
CC(C)(C)c1ccc(OCc2ccc(C(=O)NCc3cccnc3)o2)cc1	-1	85*	2	-3	6	0	68*
COc1ccc(Cl)cc1-c1nc(SCC(=O)N(C)C2CCS(=O)(=O)C2)n[nH]1 (configuration not stated)	0	-1	0	3	-21	-3	.
CC(C)[C@H](NC(=O)c1ccccc1F)C(=O)OCC(=O)Nc1sccc1C(N)=O	2	-2	-1	8	-2	2	.
O=C(c1cc(COc2ccc3ncccc3c2)on1)N1CCCCCC1	0	98*	-3	8	-13	-2	101*
CCOc1ccc(-c2nnc(SCC(=O)N3CCCC3)o2)cc1	2	0	-2	1	-5	0	.
COc1ccc(CCNc2cc(C)nc3c(-c4ccccc4OC)cnn23)cc1OC	-1	2	-30	10	-65	-5	.
Cc1ccc(CCNc2ncnc(Cl)c2N)cc1	8	101*	-1	10	-15	0	108*
Fc1cccc2sc(Nc3nc4c(F)cccc4s3)nc12	9	56*	-41	-5	-194	-5	69*
O=C(NNC(=S)NC(=O)c1sc2ccccc2c1Cl)c1ccc(Cl)cc1	-5	108*	2	-11	9	0	20
N#CC1=C(N)NC(SCc2ccccc2)=C(C#N)C12CCCCC2	-6	68*	-1	-4	5	1	74*
O=C(Nc1cccc(Cl)c1)Nc1nnc(-c2ccncc2)s1	27*	101*	-50	7	-162	-42	55*
O=C(Nc1cccc(Cl)c1)Nc1nnc(CC2=CCCCC2)s1	29*	89*	0	5	8	-12	44*
Cc1cc(C)nc(SCc2nnc(SCC(=O)Nc3ccc(C)c(C)c3)n2Cc2ccco2)n1	1	0	0	8	-1	.	.
CN(C)c1ccc(/C=N/OC(=O)Nc2ccccc2)cc1	5	-1	-14	-9	-44	0	.
O=C(Nc1ccccc1N1CCOCC1)c1cccc2c(Br)cccc12	0	1	3	17	6	-9	.
Cc1ccccc1OCc1nc2ccc(S(=O)(=O)N3CCOCC3)cc2[nH]1	-1	9	1	1	1	3	.
